Screens: PubChem BioAssay, SRMLSC
Lung fibro prol – blocks proliferation of human lung fibroblasts. LL 47 human lung fibroblast viability, ATP luminescence; active compounds read low. viability, % at 10 µM. 85,000 tested, 1.1% active;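 active = viability at or below 50% in the single dose screen; inactive = viability above 50%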;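 note: compound exposure lasted 72 h before the ATP readout; 100% = median luminescence of untreated cell-only wells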
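Assay system: human lung fibroblast line LL 47, low passage. Input: 1,150 fibroblasts seeded per well. Times: overnight cell rest, 72 h compound treatment at 37 °C. Evaluation: % viability of median cell-only signal. Technique: luminescent ATP detection, CellTiter-Glo. Control set: cell-only wells, no compound.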
H69AR growth 86K – growth inhibitors of human H69AR lung tumor cells; AID 598; viability, % at 10 µM; 85,000 tested, 6% active; H69AR lung tumor viability, ATP luminescence, 72 h; active compounds read low;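 active = viability at or below 40%; inactive = viability above 40%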;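 note: multidrug resistant small cell line overexpressing MRP-1 efflux transporter; 100% = mean luminescence of untreated control wells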
HCT116 PTEN-null – growth suppressors of cells with PTEN tumor suppressor deletion | HCT116 PTEN-null viability, CellTiter-Glo, 60 h; active compounds read low | viability, % at 10 µM | 140,000 tested, 1.2% active | AID 827;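 active = viability at or below a set limit, 4 SD under the median of all tested compounds, cut at about 3.7% in these data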;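 note: PTEN knockout HCT116 line with beta catenin targeted HCT116 as companion control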
HUVEC inhibit – human endothelial cell proliferation inhibition | HUVEC proliferation, CellTiter-Glo luminescence, 72 h; active compounds read low | 86,000 tested, 1.1% active | viability, % at 10 µM (by protocol);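 active = viability at or below 30%; inactive = viability above 30%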;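 note: 100% = median luminescence of DMSO-only cell control wells on each plate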
HCT116 bCat-KO – beta-catenin-lacking colon tumor cell growth suppression; 140,000 tested, 1.5% active; HCT116 beta-catenin knockout viability, CellTiter-Glo, 60 h; active compounds read low; viability, % at 10 µM;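 active = viability at or under a set limit, the compound median less 4 SD, cut at about 6% in these data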;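 note: 0% = Hyamine 1622 control at 20 µM and 100% = untreated cell control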
The depositor's hits bear a star; . = no result given. The sample as a whole holds a higher share of hits than the screen did.

SMILES | Lung fibro prol | H69AR growth 86K | HCT116 PTEN-null | HUVEC inhibit | HCT116 bCat-KO
CC1CCc2sc3c(c2C1)c1ncnn1c(=O)n3CC(=O)c1ccc(Br)cc1 (centres undefined) | 90 | 46 | . | 95 | .
O=C(Cc1nn[nH]n1)c1ccccc1O | . | . | 104 | . | 92
CCOC(=O)c1sc(NC(=O)CSc2n[nH]c(-c3ccc(Cl)cc3Cl)n2)c(C#N)c1C | 94 | 66 | 78 | 57 | 75
O=C(Nc1ccn(-c2ccccc2)n1)c1ccccc1Br | . | . | 85 | . | 85
O=S(=O)(NC1CC1)c1ccc(S(=O)(=O)N2CCN3CCCC3C2)cc1 (centres undefined) | 109 | 95 | 99 | 111 | 93
O=C1c2[nH]nc(-c3ccccc3O)c2C(c2ccccc2F)N1Cc1ccco1 (centres undefined) | 77 | 4.5* | 28 | 53 | 43
COc1cc(-c2nnc(COc3ccc4cc(Br)ccc4c3)o2)cc(OC)c1OC | . | 24* | 72 | 46 | 61
O=C1[C@H]2[C@H]3[C@H](O)[C@H](O)C/C(=N\OC[C@@H](O)COCc4ccco4)[C@@H]3CC[C@H]2C(=O)N1c1ccc(F)cc1F | . | . | 79 | . | 0.3*
COc1ccccc1CNC(=S)NC1CCCC1 | . | . | 92 | . | 96
Cc1ccc(C)c(N2CCN(C(=O)C(Cc3ccccc3)n3cccc3)CC2)c1 (centres undefined) | 90 | 22* | 67 | 110 | 69
COC(=O)c1c(NC(=O)c2ccccc2)sc2c1CC(C)(C)OC2 | 99 | 36* | 90 | 97 | 88
COc1ccc(C2C(C(=O)c3ccccc3)=C(C)Nc3nc4ccccc4n32)cc1OC (centres undefined) | . | . | 84 | . | 90
Nc1ccc(-c2cc(-c3ccc(N)cc3)nc(-c3ccccc3)n2)cc1 | . | . | 93 | . | 92
COc1ccccc1S(=O)(=O)Cc1ccc(C(=O)N2CCN(c3cccc(Cl)c3)CC2)o1 | 64 | 9.4* | 21 | 59 | 26
Cc1cc2c(ncn2C(C)C)c(N)c1C | . | . | 106 | . | 100
Cc1c(-c2ccccc2)[n+](=O)c2c(n1[O-])CCCCC2 | . | . | 96 | . | 100
CCOc1cc2nc(-c3ccc(OC)c(OC)c3)nc(N3CCOCC3)c2cc1OC | 66 | 33* | 29 | 6.9* | 31
NS(=O)(=O)c1ccc(N2N=C(c3ccc(Br)cc3)CC2c2ccc(F)cc2)cc1 (centres undefined) | . | . | 1.2* | . | 0.7*
Cc1ccc(-c2ccccc2NC(=O)CCl)o1 | 99 | 0.1* | 44 | 84 | 23
COc1cccc(/C=N/NC(=O)CN2CC(c3ccccc3)CC2=O)c1O (centres undefined) | . | . | 38 | . | 23
CC(C)Oc1cccc(C(=O)NC(=S)NCc2cccnc2)c1 | . | . | 84 | . | 82
CCOc1cc2[nH]c(=O)n(CCCCCC(=O)NCc3ccco3)c(=O)c2cc1OCC | 98 | 95 | 89 | 59 | 105
CN(C)C(=O)c1ccc(NC(=O)c2cccnc2)cc1 | 93 | 39* | 108 | 104 | 100
COc1ccc(Cn2nnnc2CN(Cc2cc3cc(C)ccc3[nH]c2=O)C2CCCC2)cc1 | 89 | 51 | 54 | 78 | 66
O=C(Nc1cccc(S(=O)(=O)N2CCOCC2)c1)c1c2c(nc3ccccc13)CCC2 | . | . | 97 | . | 97
SMILES | Lung fibro prol | H69AR growth 86K | HCT116 PTEN-null | HUVEC inhibit | HCT116 bCat-KO
CCC1(C)Cc2c(sc3nc(NN)n(C)c(=O)c23)CO1 (centres undefined) | 89 | 12* | 60 | 77 | 37
CC1=C/C(=N\OC(=O)/C=C/c2ccccc2)C(C)=CC1=O | . | . | 52 | . | 47
N#Cc1cc2c(nc1SCC(=O)Nc1sc3c(c1C#N)CCC3)CCCC2 | 84 | 7.2* | 93 | 63 | 97
Cc1cccc(C)c1OCC(=O)OC/C(O)=C(\C#N)c1nc2ccccc2[nH]1 | . | . | 11 | . | 10
O=C(C1CCCN(S(=O)(=O)Cc2ccccc2)C1)N1CCC(Cc2ccccc2)CC1 (centres undefined) | 99 | 26* | 84 | 86 | 77
Cc1cc(NC(=O)Cc2ccccc2)nc2c1c(=O)oc1ccccc12 | . | . | 91 | . | 97
Cc1cn(Cc2ccccc2)c(=O)[nH]c1=O | 98 | 95 | 105 | 87 | 98
CCCN(CCC)C(=O)CC(c1ccccc1)c1cc(Br)ccc1O (centres undefined) | 80 | 3.5* | 72 | 66 | 84
O=C(NC1(C(F)(F)F)Oc2ccccc2O1)N1CCCC1 | 81 | 28* | 75 | 65 | 70
N#C[C@H]1[C@H](c2ccccc2)[C@](C#N)(C(=O)c2ccccc2)[C@@H]2C=Cc3ccccc3N21 | . | . | 3.3* | . | 5.3*
CCC1=Nc2cc(C(=O)NCCCOC(C)C)ccc2Sc2ccccc21 | 56 | 26* | 90 | 59 | 88
